Here are results for twelve molecules from ChEMBL document CHEMBL1156681, “Synthesis, anti-bacterial, anti-asthmatic and anti-diabetic activities of novel N-substituted-2-(4-phenylethynyl-phenyl)-1H-benzimidazoles and N-substituted 2[4-(4,4-dimethyl-thiochroman-6-yl-ethynyl)-phenyl)-1H-benzimidazoles” (2008).

For orientation: inhibition means the percentage by which the read-out fell short of the control. A word on the MIC: it is the lowest concentration that inhibits growth of the organism. A low value points to a more susceptible organism.

In brackets after ≈: the same amount, converted by molar mass. Activity calls are given as the source filed them. The calls are words filed in the database; no cut-off is given here.

Assay [1] deals with Phosphodiesterase 4 (Homo sapiens) (UniProt P27815+Q08499+Q07343+Q08493). Put plainly: Inhibition of human PDE4 at 1 uM after 20 mins. In kind it is protein assay.
In assay [2] the target is T1, Tyrosine-protein phosphatase non-receptor type 1 (Homo sapiens) (UniProt P18031).
T1 sequence (whole entry): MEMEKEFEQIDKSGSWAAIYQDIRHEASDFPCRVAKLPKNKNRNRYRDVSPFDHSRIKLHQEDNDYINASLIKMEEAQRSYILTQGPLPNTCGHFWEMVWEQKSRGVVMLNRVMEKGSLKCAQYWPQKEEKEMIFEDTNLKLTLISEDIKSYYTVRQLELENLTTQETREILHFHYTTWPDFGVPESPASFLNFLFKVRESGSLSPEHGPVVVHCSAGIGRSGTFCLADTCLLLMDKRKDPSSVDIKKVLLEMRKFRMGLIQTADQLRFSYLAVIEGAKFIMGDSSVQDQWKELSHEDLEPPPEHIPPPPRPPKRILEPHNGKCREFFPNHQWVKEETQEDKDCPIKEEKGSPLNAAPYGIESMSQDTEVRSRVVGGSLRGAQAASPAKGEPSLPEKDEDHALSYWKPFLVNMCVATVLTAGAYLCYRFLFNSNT
Put plainly: Inhibition of human recombinant PTP1B at 30 uM after 30 mins relative to control. Summed up: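 In-house human recombinant PTP-1B (~35 ng) was assayed with p-nitrophenyl phosphate in 25 mM Hepes, 3 mM DTT and 1 mM EDTA, pH 7.4, with DMSO at ≤1%. Absorbance at 405 nm was monitored continuously at 30 °C for 30 min, then NaOH was added and 405 nm read again. Activity was expressed as % of control, and % inhibition as 100 minus activity.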

Assay [3] concerns Salmonella typhimurium. Put plainly: Antibacterial activity against Salmonella Typhimurium at 0.1 ug/ml after 48 hrs by tube dilution method. Type of assay: functional, organism-based. The conditions noted are these: Salmonella enterica subsp. enterica serovar Typhimurium. Summed up: (§1)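 Compounds dissolved in DMSO and tested by tube dilution at […]. Tubes were incubated at 37 °C for 48 h. Growth was scored against the DMSO control as poor, medium or confluent (no inhibition). MIC was taken from the dilution series. Cephalexin served as the reference antibacterial and DMSO as the solvent control.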

Assay [4] deals with Staphylococcus aureus. In words: Antibacterial activity against Staphylococcus aureus at 1 ug/ml after 48 hrs by tube dilution method. In kind it is functional, organism-based. Summed up: as §1
The subject of assay [5] is Staphylococcus aureus. In words: Antibacterial activity against Staphylococcus aureus at 500 ug/ml after 48 hrs by tube dilution method. Type of assay: functional, organism-based. The gist of the method:
as §1

For assay [6], the system named is Staphylococcus aureus. In words: Antibacterial activity against Staphylococcus aureus after 48 hrs by tube dilution method. Type of assay: functional. Summed up:
as §1

The subject of assay [7] is Salmonella typhimurium. In words: Antibacterial activity against Salmonella Typhimurium after 48 hrs by tube dilution method. Type of assay: functional, Salmonella enterica subsp. enterica serovar Typhimurium. The conditions noted are these: Salmonella enterica. Summed up:
as §1

Assay [8] concerns Staphylococcus aureus. In words: Antibacterial activity against Staphylococcus aureus at 0.1 ug/ml after 48 hrs by tube dilution method. In kind it is functional, organism-based. Summed up:
as §1

In assay [9] the test system is Salmonella typhimurium. Put plainly: Antibacterial activity against Salmonella Typhimurium at 500 ug/ml after 48 hrs by tube dilution method. Type of assay: functional, organism-based. The conditions noted are these: Salmonella enterica subsp. enterica serovar Typhimurium. The gist of the method: as §1
Assay [10] deals with Salmonella typhimurium. Put plainly: Antibacterial activity against Salmonella Typhimurium at 1 ug/ml after 48 hrs by tube dilution method. Type of assay: functional, organism-based. The conditions noted are these: Salmonella enterica subsp. enterica serovar Typhimurium. The gist of the method: as §1
The subject of assay [11] is Salmonella typhimurium. In words: Antibacterial activity against Salmonella Typhimurium at 10 ug/ml after 48 hrs by tube dilution method. In kind it is functional, organism-based. The conditions noted are these: Salmonella enterica subsp. enterica serovar Typhimurium. Summed up:
as §1

Assay [12] deals with Staphylococcus aureus. In words: Antibacterial activity against Staphylococcus aureus at 10 ug/ml after 48 hrs by tube dilution method. Type of assay: functional, organism-based. The gist of the method: as §1
Assay [13] has as its target Dipeptidyl peptidase 4 (Homo sapiens) (UniProt P27487). Put plainly: Inhibition of human recombinant DPP4 at 0.3 uM after 30 mins relative to control. Summed up:
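Recombinant human DPP-IV (10 ng) was run in 25 mM Tris pH 7.4, 140 mM NaCl, 10 mM KCl and 1% BSA with Gly-Pro-AMC substrate. Compounds in DMSO were added, and AMC release was followed kinetically at 30 °C for 30 min (ex 380 / em 460 nm). Percent inhibition was calculated against the solvent-only control.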

Assay [14] deals with Salmonella typhimurium. In words: Antibacterial activity against Salmonella Typhimurium at 200 ug/ml after 48 hrs by tube dilution method. Type of assay: functional, organism-based. The following applies: Salmonella enterica subsp. enterica serovar Typhimurium. The gist of the method: as §1
The test system of assay [15] is Staphylococcus aureus. In words: Antibacterial activity against Staphylococcus aureus at 200 ug/ml after 48 hrs by tube dilution method. Type of assay: functional, organism-based. Summed up:
as §1

Dipeptidyl peptidase 4 (Homo sapiens), sequence (P27487 whole entry, looked up): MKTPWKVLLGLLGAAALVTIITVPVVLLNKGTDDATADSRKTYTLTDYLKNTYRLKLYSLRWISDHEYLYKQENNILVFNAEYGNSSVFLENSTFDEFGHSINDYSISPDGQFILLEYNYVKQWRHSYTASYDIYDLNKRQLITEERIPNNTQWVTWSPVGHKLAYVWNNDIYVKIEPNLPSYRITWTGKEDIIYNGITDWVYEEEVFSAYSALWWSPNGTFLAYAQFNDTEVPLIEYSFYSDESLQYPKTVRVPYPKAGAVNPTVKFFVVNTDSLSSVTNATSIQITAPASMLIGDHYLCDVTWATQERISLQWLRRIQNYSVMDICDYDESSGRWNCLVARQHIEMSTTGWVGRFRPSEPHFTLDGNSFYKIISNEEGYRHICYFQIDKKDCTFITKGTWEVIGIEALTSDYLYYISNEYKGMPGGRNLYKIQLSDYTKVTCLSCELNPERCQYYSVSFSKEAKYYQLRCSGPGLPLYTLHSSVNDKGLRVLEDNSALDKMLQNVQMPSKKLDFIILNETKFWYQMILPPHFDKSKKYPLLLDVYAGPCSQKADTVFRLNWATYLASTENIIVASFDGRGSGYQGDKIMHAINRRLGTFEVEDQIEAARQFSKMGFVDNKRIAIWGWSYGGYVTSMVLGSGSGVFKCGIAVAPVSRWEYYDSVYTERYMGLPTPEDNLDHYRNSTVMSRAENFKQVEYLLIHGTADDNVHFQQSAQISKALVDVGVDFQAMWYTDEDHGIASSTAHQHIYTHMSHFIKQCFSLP

For the molecule `CCOC(=O)n1c(-c2ccc(C#Cc3ccc4c(c3)C(C)(C)CCS4)cc2)nc2ccccc21`, the inhibition was 16.9% in assay [1], 0% in assay [2] and 7% in assay [13]. Also, the result in the assay on Salmonella typhimurium [3], with Staphylococcus aureus [4], in the assay on Staphylococcus aureus [8], with Salmonella typhimurium [10], in the assay with Salmonella typhimurium [11] and in the assay with Staphylococcus aureus [12] was inactive. The result with Staphylococcus aureus [5] and with Salmonella typhimurium [9] was Active. In addition, the MIC against Staphylococcus aureus [6] and against Salmonella typhimurium [7] was 500 µg/mL (≈ 1070 µM) each time.
Take `CCCCOC(=O)n1c(-c2ccc(C#Cc3ccc4c(c3)C(C)(C)CCS4)cc2)nc2ccccc21`: the inhibition in [1] came out at 21%; in assay [2] it was 1.94%; in [13], 0%. The outcome with Salmonella typhimurium [3], in the assay on Staphylococcus aureus [4], in the assay with Staphylococcus aureus [8] and in the assay on Salmonella typhimurium [10] was inactive. Also, the outcome with Staphylococcus aureus [5] and in the assay with Salmonella typhimurium [9] was Active. The MIC with Staphylococcus aureus [6] and with Salmonella typhimurium [7] was 500 µg/mL (≈ 1010 µM) each time.
As to `Cn1c(-c2ccc(C#Cc3ccccc3)cc2)nc2ccccc21`, the inhibition in assay [1] is 22.3%; in [2] it was 8.42%; in assay [13], 9%. The outcome with Salmonella typhimurium [3], with Staphylococcus aureus [4], in the assay on Staphylococcus aureus [8], in the assay with Salmonella typhimurium [10], with Salmonella typhimurium [11] and in the assay with Staphylococcus aureus [12] was inactive. Further, the outcome in the assay with Salmonella typhimurium [14], in the assay on Staphylococcus aureus [5] and with Salmonella typhimurium [9] was Active. Besides, the MIC against Staphylococcus aureus [6] stood at 500 µg/mL (≈ 1620 µM); in the assay on Salmonella typhimurium [7], 200 µg/mL (≈ 649 µM).
`CCCCn1c(-c2ccc(C#Cc3ccc4c(c3)C(C)(C)CCS4)cc2)nc2ccccc21`: the inhibition in [1] came out at 19.9%; in assay [2] it was 0.15%; in assay [13] it was 5%. Besides, the result in the assay on Salmonella typhimurium [3], in the assay with Staphylococcus aureus [8] and in the assay with Salmonella typhimurium [10] was inactive. For the same molecule, the result in the assay on Salmonella typhimurium [14], with Staphylococcus aureus [5], with Staphylococcus aureus [15] and with Salmonella typhimurium [9] was Active. In addition, the MIC against Staphylococcus aureus [6] and in the assay with Salmonella typhimurium [7] was 200 µg/mL (≈ 444 µM) in each case.
For the molecule `CCOC(=O)n1c(-c2ccc(C#Cc3ccccc3)cc2)nc2ccccc21`, the inhibition in [1] stood at 16.5%; in assay [2], 27.7%; in assay [13] it was 0%. Further, the result with Salmonella typhimurium [3], with Staphylococcus aureus [4], in the assay with Staphylococcus aureus [8] and with Salmonella typhimurium [10] was inactive. Besides, the result in the assay on Staphylococcus aureus [5] and in the assay on Salmonella typhimurium [9] was Active. The MIC against Staphylococcus aureus [6] and in the assay on Salmonella typhimurium [7] was 500 µg/mL (≈ 1360 µM) throughout.
`CCCn1c(-c2ccc(C#Cc3ccccc3)cc2)nc2ccccc21`: the inhibition came out at 8.91% in assay [1], 0% in assay [2] and 0% in assay [13]. The outcome in the assay with Salmonella typhimurium [3], with Staphylococcus aureus [4], in the assay on Staphylococcus aureus [8], in the assay on Salmonella typhimurium [10] and in the assay with Staphylococcus aureus [12] was inactive. Further, the outcome in the assay on Staphylococcus aureus [5] and in the assay with Salmonella typhimurium [9] was Active. In addition, the MIC against Staphylococcus aureus [6] and in the assay on Salmonella typhimurium [7] was 500 µg/mL (≈ 1490 µM) throughout.
As to `CC1(C)CCSc2ccc(C#Cc3ccc(-c4nc5ccccc5[nH]4)cc3)cc21`, the inhibition was determined as 0% in assay [1], 2.42% in assay [2] and 0% in assay [13]. Besides, the result in the assay with Salmonella typhimurium [3], with Staphylococcus aureus [4], in the assay on Staphylococcus aureus [8] and in the assay with Salmonella typhimurium [10] was inactive. The result in the assay on Salmonella typhimurium [14], with Staphylococcus aureus [5], in the assay on Staphylococcus aureus [15] and in the assay on Salmonella typhimurium [9] was Active. The MIC in the assay on Staphylococcus aureus [6] and in the assay with Salmonella typhimurium [7] was 200 µg/mL (≈ 507 µM) each time.
For the molecule `COC(=O)n1c(-c2ccc(C#Cc3ccccc3)cc2)nc2ccccc21`, the inhibition amounted to 18.2% in [1], 29% in assay [2] and 0% in assay [13]. Besides, the result with Salmonella typhimurium [3], in the assay with Staphylococcus aureus [4], with Staphylococcus aureus [8], with Salmonella typhimurium [10] and in the assay with Salmonella typhimurium [11] was inactive. Moreover, the outcome in the assay on Staphylococcus aureus [5] and with Salmonella typhimurium [9] was Active. For the same molecule, the MIC against Staphylococcus aureus [6] and against Salmonella typhimurium [7] was 500 µg/mL (≈ 1420 µM) throughout.
Regarding `CC1(C)CCSc2ccc(C#Cc3ccc(-c4nc5ccccc5n4S(=O)(=O)C(F)(F)F)cc3)cc21`, the inhibition is 22.6% in assay [1], 0.52% in [2] and 9% in assay [13]. Also, the result with Salmonella typhimurium [3], in the assay on Staphylococcus aureus [4], with Staphylococcus aureus [8], in the assay with Salmonella typhimurium [10], in the assay with Salmonella typhimurium [11] and with Staphylococcus aureus [12] was inactive. For the same molecule, the outcome with Salmonella typhimurium [14], with Staphylococcus aureus [5] and with Salmonella typhimurium [9] was Active. The results for the MIC in the assay with Staphylococcus aureus [6] and with Salmonella typhimurium [7] were 500 µg/mL (≈ 949 µM) and 200 µg/mL (≈ 380 µM), respectively.
With `CCCCn1c(-c2ccc(C#Cc3ccccc3)cc2)nc2ccccc21`, the inhibition was 19.4% in assay [1], 0% in assay [2] and 3% in assay [13]. Further, the outcome with Salmonella typhimurium [3], in the assay with Staphylococcus aureus [4], with Staphylococcus aureus [8] and in the assay on Salmonella typhimurium [10] was inactive. The outcome in the assay on Staphylococcus aureus [5] and in the assay with Salmonella typhimurium [9] was Active. Moreover, the MIC against Staphylococcus aureus [6] and in the assay on Salmonella typhimurium [7] was 500 µg/mL (≈ 1430 µM) each time.
With `CCCn1c(-c2ccc(C#Cc3ccc4c(c3)C(C)(C)CCS4)cc2)nc2ccccc21`, the inhibition in assay [1] amounted to 17.3%; in [2], 7.38%; in [13], 0%. For the same molecule, the result in the assay with Salmonella typhimurium [3], with Staphylococcus aureus [4], with Staphylococcus aureus [8], in the assay with Salmonella typhimurium [10], in the assay with Salmonella typhimurium [11] and with Staphylococcus aureus [12] was inactive. In addition, the result in the assay with Staphylococcus aureus [5] and in the assay on Salmonella typhimurium [9] was Active. In addition, the MIC in the assay with Staphylococcus aureus [6] and in the assay on Salmonella typhimurium [7] was 500 µg/mL (≈ 1150 µM) in each case.
Turning to `COC(=O)n1c(-c2ccc(C#Cc3ccc4c(c3)C(C)(C)CCS4)cc2)nc2ccccc21`, the inhibition amounted to 17.9% in assay [1], 0.97% in assay [2] and 5% in assay [13]. The outcome in the assay with Salmonella typhimurium [3], in the assay on Staphylococcus aureus [4], with Staphylococcus aureus [8] and in the assay on Salmonella typhimurium [10] was inactive. Besides, the outcome in the assay on Salmonella typhimurium [14], in the assay on Staphylococcus aureus [5], in the assay with Staphylococcus aureus [15] and with Salmonella typhimurium [9] was Active. Further, the MIC against Staphylococcus aureus [6] and with Salmonella typhimurium [7] was 200 µg/mL (≈ 442 µM) throughout.
